From PubChem BioAssay
An excerpt weighted towards active compounds, which were near 2.8% of everything screened.
CAL PDZ FP-1 – blocks peptide binding to human CAL PDZ domain | purified CAL PDZ, TMR-peptide fluorescence polarization, 1 h | inhibition, % at 20 µM | 330,000 compounds, 0.02% hits | AID 504414;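 active means highest replicate inhibition of at least 40%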;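 further: plate controls were DMSO neutral control wells for no effect and unlabeled competitor peptide control wells for full effect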
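Test system: tagged CAL PDZ domain / Buffer or medium: sodium phosphate/NaCl buffer pH 7.4 with TCEP, IgG, Thesit / Reagent: TMR-labelled reporter peptide T*-PRC34 bound in PDZ groove / Compound dosing: single point, 20 µM / Schedule: 1 h incubation at room temperature before polarization reading / Technique: fluorescence polarization (mP) / Benchmarks: unlabelled peptide, DMSO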
SR-BI DiI inh – mouse SR-BI HDL lipid transfer inhibition; ldlA[mSR-BI] CHO cells, DiI-HDL uptake fluorescence, 3 h; Q61009; AID 488896; 320,000 compounds, 0.96% hits; inhibition, % at 12.5 µM;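 active means mean replicate inhibition of at least 70% and a set share of replicates each scoring 70 or more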;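 further: 0% = median of neutral control wells and 100% = median of positive control wells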
dFosB act – enhances mouse delta FosB homodimer DNA binding | P13346 | purified delta FosB, TAMRA-CDK5 oligo fluorescence polarization; percent of positive-control signal above neutral wells | activation, % at 25 µM | 340,000 compounds, 0.99% hits;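 active means mean activation above about 17%, with every replicate also reaching it, limit read from the data, passing the limit was not always enough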
Target sequence (P13346 whole entry, looked up): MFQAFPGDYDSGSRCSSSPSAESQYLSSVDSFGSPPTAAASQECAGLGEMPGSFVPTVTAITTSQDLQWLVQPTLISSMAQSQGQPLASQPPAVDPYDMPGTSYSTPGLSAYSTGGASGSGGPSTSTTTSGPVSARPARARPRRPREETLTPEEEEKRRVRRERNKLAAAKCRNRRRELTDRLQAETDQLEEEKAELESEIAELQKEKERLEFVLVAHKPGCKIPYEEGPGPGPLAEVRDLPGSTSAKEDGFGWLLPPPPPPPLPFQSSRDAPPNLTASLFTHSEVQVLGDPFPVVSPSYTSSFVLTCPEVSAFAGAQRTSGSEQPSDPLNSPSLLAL
CAL PDZ FP-2 – CAL PDZ (human) peptide binding inhibition | AID 602252 | purified CAL PDZ, TMR-peptide fluorescence polarization, 1 h | inhibition, % at 24.9 µM | 300,000 compounds, 0.92% hits;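 active means mean inhibition of at least 30% with at least half of replicates also reaching 30%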;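 further: 0% = DMSO neutral control and 100% = excess unlabeled competitor peptide PRC23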
SR-BI DiI-HDL act – activators of SR-BI mediated HDL lipid uptake; CHO ldlA[mSR-BI] cells, DiI-HDL uptake fluorescence, 3 h; 100 = double the neutral-control signal; 320,000 compounds, 0.096% hits; activation, % at 12.5 µM; AID 504775;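 active means mean replicate activation of at least 60% and every replicate at or above 60%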;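 further: 0% = median plate neutral-control signal and 100% = twice that signal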
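Material: SR-BI-overexpressing, LDLR-lacking CHO cells; schedule: compound exposure 3 h, 37 °C; reagent: DiI-labelled HDL at 10 µg/mL final; technique: bottom-read fluorescence, 550/595 nm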
Starred values were filed as active, the others as inactive; · = not tested or not shown; + = active, no number.

SMILES	CAL PDZ FP-1	SR-BI DiI inh	dFosB act	CAL PDZ FP-2	SR-BI DiI-HDL act
CCN1CCC(O)(/C=C/c2ccc(C(C)C)cc2)C(C(=O)/C=C/c2ccc(C(C)C)cc2)C1 (centres undefined)	-1	26	54*	6	-26
COc1cc(C(=O)NCC(=O)Nc2ccc(F)c(F)c2)ccc1OCC(=O)N1CCOCC1	0	14	-12	-1	-14
Cc1ccc(S(=O)(=O)N2CCN(C(=O)N3CCCC3)CC2)cc1	-3	·	0	1	·
Cc1cn(C(C)C)c(=O)n(-c2ccccc2)c1=O	·	-9	0	33*	9
COc1ccc2nc(C)cc(Nc3ccc(N4CCN(C)CC4)cc3)c2c1	0	24	77*	-1	-24
CCn1c(=O)c(CCC(=O)NCC2CCCO2)c(C)c2c(C)nn(-c3ccc(C)cc3)c21 (centres undefined)	-2	44	-9	-4	-44
CCN(CC)S(=O)(=O)c1ccc2c(c1)c(=O)c(C(=O)N1CCN(c3ccccn3)CC1)cn2C	-1	-4	-2	0	4
CCOc1cc(/C=N/NC(N)=S)cc(Br)c1OCc1ccccc1C	-1	45	4	0	-45
O=C(COCc1cc(-c2ccc3c(c2)OCO3)on1)N1CCN(c2cccc(C(F)(F)F)c2)CC1	-1	-8	-5	-4	8
Cn1cc(C(=O)N/N=C/c2c(O)ccc3ccccc23)ccc1=O	0	102*	10	·	-102
CCc1ccc(OCC(=O)N/N=C\c2ccco2)c([N+](=O)[O-])c1	0	11	-2	-5	-11
CN1CCN(c2nc3c(c(=O)[nH]c(=O)n3C)n2Cc2ccccc2F)CC1	-1	-32	-1	51*	32
COC(=O)c1sccc1NC(=O)c1c(Cl)cccc1Cl	·	-7	2	-3	7
COc1ccc(/C=N/NC(=O)c2cccc(Br)c2)cc1COc1ccccn1	-3	13	-13	-5	-13
CN1CCC(OC(=O)COc2ccc(F)cc2)CC1	11	-19	4	47*	19
CCOC(=O)c1c(C)[nH]c(C(=O)OCC(=O)Nc2ccc(OC)c(Cl)c2)c1C	-2	28	140*	-1	-28
O=C(NCCCN1CCOCC1)c1ccc2c(=O)n(Cc3ccc(Cl)cc3)c(=S)[nH]c2c1	-3	-14	3	·	14
O=C(CCCCCN1C(=O)c2ccccc2C1=O)Nc1ccccc1	-1	-31	-1	-6	31
CN(CC(=O)Nc1ccc(Cl)c(Cl)c1)C(=O)C1CCCC1	-1	-67	-1	8	67*
CCN(CC)c1ccc(/C=C2\CCC(/C=N/NC(=O)c3ccc(=O)n(C)c3)=C2N2CCOCC2)cc1	-1	100*	0	1	-100
CCc1c(C)[nH]n(-c2nc(-c3ccccc3)cs2)c1=O	0	8	-2	1	-8
CN(CC(=O)Nc1ccccc1C(F)(F)F)C(=O)C1CCN(S(=O)(=O)c2ccc3c(c2)OCCO3)CC1	-1	-17	-11	·	17
CN(C(=O)c1ccc(NC(=O)c2ccco2)cc1)c1ccccc1	0	19	-9	-5	-19
Cc1ccc(OCC(=O)N2CCN(C(=O)c3cccs3)CC2)cc1	·	10	9	46*	-10
CN(C(=O)c1cccc(NC(=O)Cc2ccc(NC(=O)C3CCCN(C(=O)C4CCC4)C3)cc2)c1)C1CCCC1 (centres undefined)	0	69	-7	0	-69
SMILES	CAL PDZ FP-1	SR-BI DiI inh	dFosB act	CAL PDZ FP-2	SR-BI DiI-HDL act
CC(C)Cn1c(N)c(C(=O)COC(=O)c2cc(F)cc(F)c2)c(=O)n(C)c1=O	-3	52	-10	36*	-52
O=C(COC(=O)c1cc(NS(=O)(=O)c2cccs2)ccc1O)Nc1cc(Cl)ccc1Cl	0	·	51*	3	·
COCCN1CCN(C(=O)C2CCC(=O)N(CCc3ccccc3)C2)CC1 (centres undefined)	1	-10	-2	4	10
Cc1ccccc1NS(=O)(=O)c1cc(C(=O)Nc2cccc(N(C)S(C)(=O)=O)c2)ccc1C	-3	71*	-7	-4	-71
O=C1CCCCCC1C1(O)C(=O)Nc2ccc(Br)cc21 (centres undefined)	-2	19	-7	57*	-19
O=C(Nc1ccncc1)c1sc2ccccc2c1Cl	-1	-4	-24	0	4
CCc1ccc(NC(=O)c2ccc(OC)c([N+](=O)[O-])c2)cc1	-2	76*	-3	-2	-76
Cn1c(N)c(N=O)c(=O)n(C)c1=S	-1	-7	-6	-3	7
